Reference: ChEMBL document CHEMBL1139368, “Pt(II) complexes of a combretastatin A-4 analogous chalcone: effects of conjugation on cytotoxicity, tumor specificity, and long-term tumor growth suppression” (J Med Chem, 2009)
Calls of active or inactive are those of the source. The calls are words filed in the database; no cut-off is given here.

Assays:
[1] = Cytotoxicity against human A253 cells after 96 hrs by SRB assay; type: functional, cell-based; settings: A253, 96 h
Procedure, shortened: (§1)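 Monolayer cultures in RPMI 1640 with 10% heat-inactivated FBS and streptomycin/penicillin, 37 °C, 5% CO₂. Cells seeded day 0 at densities giving exponential growth, exposed day 1 to 0.001–10 μM, SRB read day 5 (96 h exposure); surviving cells as percentage of untreated controls, IC₅₀ taken from dose–response curves. Three independent experiments for some compounds, two for others.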

HL-60 [2] = test: Induction of apoptosis in human HL60 cells assessed as processing of procaspase 9 to activated caspase 9 at 10 uM by Western blotting; type: functional, cell-based; settings: TDE = time-dependent effect
Procedure, shortened: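 HL-60 cells at 0.5 × 10⁶/mL, exposed to 10 μM (in 1% DMF/99% PBS) at 37 °C, sampled at 0, 3, 7, 24 and 30 h. Lysed in Tris/NaCl/Triton X-100 buffer pH 7.4, 60 μg protein on 12% SDS–PAGE, PVDF blot, anti-caspase-9 1:10,000, HRP secondary, chemiluminescence. Procaspase-9 (~46 kDa) and cleaved form (~35 kDa) followed.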

A2780 [3] = test: Induction of apoptosis in human A2780 cells assessed as increase in cleaved/activated form of caspase 3 at 1 uM after 24 hrs by Western blot analysis; type: functional, cell-based
Procedure, shortened: (§2)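 Cells treated 24 h at 1 μM, then rinsed in PBS and lysed in RIPA buffer with protease inhibitors. 40 μg protein per lane on SDS–PAGE, blotted to nitrocellulose, blocked in 5% milk/PBST, probed 2 h with mouse monoclonals against caspase-3, PARP and actin (loading control). HRP secondary, ECL detection, compared with untreated control.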

DLD-1 [4] = test: Cytotoxicity against human DLD1 cells after 96 hrs by SRB assay; type: functional, cell-based; settings: DLD-1, 96 h; procedure, shortened: as §1
HCT-8 = test: Cytotoxicity against human HCT8 cells after 96 hrs by SRB assay; type: functional, cell-based; settings: HCT-8, 96 h; procedure, shortened: as §1
A2780 [5] = test: Induction of apoptosis in human A2780 cells assessed as PARP cleavage at 1 uM after 24 hrs by Western blot analysis; type: functional, cell-based; procedure, shortened: as §2
HL-60 [6] = test: Induction of apoptosis in human HL60 cells at 10 uM after 15 hrs by TUNEL assay; type: functional
Procedure, shortened: (§3)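 TUNEL with fluorescein-tagged nucleotides labelling 3'-OH DNA ends, on HL-60 and 518A2 cells exposed to 10 μM for 15 h. Apoptotic cells were counted as green fluorescent spots under fluorescence microscopy and related to total cell number.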

[7] = Cytotoxicity against human 1411HP cells after 96 hrs by SRB assay; type: functional, cell-based; procedure, shortened: as §1
[8] = Cytotoxicity against human 2102EP cells after 96 hrs by SRB assay; type: functional, cell-based; procedure, shortened: as §1
SW-1736 = test: Cytotoxicity against human SW1736 cells after 96 hrs by SRB assay; type: functional, cell-based; settings: SW-1736, 96 h; procedure, shortened: as §1
[9] = Induction of apoptosis in human WW070327 cells assessed as increase in cleaved/activated form of caspase 3 at 1 uM after 24 hrs by Western blot analysis; type: cell-based; settings: ww070327, 24 h; procedure, shortened: as §2
518A2 [10] = test: Induction of apoptosis in human 518A2 cells assessed as increase in cleaved/activated form of caspase 3 at 1 uM after 24 hrs by Western blot analysis; type: functional, cell-based; procedure, shortened: as §2
518A2 [11] = test: Induction of apoptosis in human 518A2 cells at 10 uM after 15 hrs by TUNEL assay; type: functional; procedure, shortened: as §3
[12] = Cytotoxicity against human H12.1 cells after 96 hrs by SRB assay; type: functional, cell-based; procedure, shortened: as §1
DLD-1 [13] = test: Induction of apoptosis in human DLD1 cells assessed as PARP cleavage at 1 uM after 24 hrs by Western blot analysis; type: functional, cell-based; procedure, shortened: as §2
BT-474 = test: Cytotoxicity against human BT474 cells after 96 hrs by SRB assay; type: functional, cell-based; settings: BT-474, 96 h; procedure, shortened: as §1
[14] = Cytotoxicity against human 518A2 cells after 96 hrs by SRB assay; type: functional, cell-based; settings: 518A2, 96 h; procedure, shortened: as §1
HCT-116 = test: Cytotoxicity against human HCT116 cells after 96 hrs by SRB assay; type: functional, cell-based; settings: HCT-116, 96 h; procedure, shortened: as §1
HT-29 = test: Cytotoxicity against human HT-29 cells after 96 hrs by SRB assay; type: functional, cell-based; settings: HT-29, 96 h; procedure, shortened: as §1
A-431 [15] = test: Suppression of regrowth in human A431 cells at 10 nM treated for 96 hrs and measured over 10 days by SRB assay; type: functional, cell-based
Procedure, shortened: (§4)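 SRB regrowth test: cells exposed 96 h to serial dilutions, chosen around IC₉₀, then fixed at once (day 0) or washed drug-free and grown in fresh medium for 2, 4, 6 or 10 days before SRB staining. Three independent experiments.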

A549 = test: Cytotoxicity against human A549 cells after 96 hrs by SRB assay; type: functional, cell-based; settings: A549, 96 h; procedure, shortened: as §1
A253 cell line = test: Suppression of regrowth in human A253 cells at 10 nM treated for 96 hrs and measured over 10 days by SRB assay; type: functional, cell-based; procedure, shortened: as §4
8505C = test: Cytotoxicity against human 8505C cells after 96 hrs by SRB assay; type: functional, cell-based; procedure, shortened: as §1
A2780 [16] = test: Suppression of regrowth in human A2780 cells at 10 nM treated for 96 hrs and measured over 10 days by SRB assay; type: functional, cell-based; procedure, shortened: as §4
A2780 [17] = test: Cytotoxicity against human A2780 cells after 96 hrs by SRB assay; type: functional, cell-based; settings: A2780, 96 h; procedure, shortened: as §1
A-427 = test: Cytotoxicity against human A427 cells after 96 hrs by SRB assay; type: functional, cell-based; settings: A-427, 96 h; procedure, shortened: as §1
A-431 [18] = test: Cytotoxicity against human A431 cells after 96 hrs by SRB assay; type: functional, cell-based; settings: A-431, 96 h; procedure, shortened: as §1
[19] = Cytotoxicity against human NCI-H322 cells after 96 hrs by SRB assay; type: functional, cell-based; settings: NCI-H322, 96 h; procedure, shortened: as §1
[20] = Induction of apoptosis in human WW070327 cells assessed as PARP cleavage at 1 uM after 24 hrs by Western blot analysis; type: cell-based; settings: ww070327, 24 h; procedure, shortened: as §2
NCI-H358 = test: Cytotoxicity against human NCI-H358 cells after 96 hrs by SRB assay; type: functional, cell-based; settings: NCI-H358, 96 h; procedure, shortened: as §1
[21] = Inhibition of tubulin polymerization at 3 uM; settings: TDE = time-dependent effect
Procedure, shortened: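 Commercial fluorescence-based tubulin polymerization kit, run as the manufacturer directs, compounds at 3 μM. Polymerization followed as RFU at excitation 360 nm, emission 465 nm. Three independent experiments.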

SW480 = test: Cytotoxicity against human SW480 cells after 96 hrs by SRB assay; type: functional, cell-based; settings: SW480, 96 h; procedure, shortened: as §1
518A2 [22] = test: Induction of apoptosis in human 518A2 cells assessed as PARP cleavage at 1 uM after 24 hrs by Western blot analysis; type: functional, cell-based; procedure, shortened: as §2
MCF7 = test: Cytotoxicity against human MCF7 cells after 96 hrs by SRB assay; type: functional, cell-based; settings: MCF7, 96 h; procedure, shortened: as §1
DLD-1 [23] = test: Induction of apoptosis in human DLD1 cells assessed as increase in cleaved/activated form of caspase 3 at 1 uM after 24 hrs by Western blot analysis; type: functional, cell-based; procedure, shortened: as §2
FaDu = test: Cytotoxicity against human FADU cells after 96 hrs by SRB assay; type: functional, cell-based; procedure, shortened: as §1

COc1ccc(/C=C/C(=O)c2cc(OC)c(OC)c(OC)c2)cc1O
IC50 [1]: 22.8 nM | Activity (HL-60 [2]): tde | Activity (A2780 [3]): Active | IC50 (DLD-1 [4]): 32.3 nM | IC50 (HCT-8): 56 nM | Activity (A2780 [5]): Active | Activity (HL-60 [6]): 40% | IC50 [7]: 142 nM | IC50 [8]: 31.4 nM | IC50 (SW-1736): 27.5 nM | Activity [9]: Not Active | Activity (518A2 [10]): Active | Activity (518A2 [11]): 50% | IC50 [12]: 33.6 nM | Activity (DLD-1 [13]): Active | IC50 (BT-474): 193 nM | IC50 [14]: 33.6 nM | IC50 (HCT-116): 25.1 nM | IC50 (HT-29): 2600 nM | Activity (A-431 [15]): Active | IC50 (A549): 67.5 nM | Activity (A253 cell line): Active | IC50 (8505C): 49.7 nM | Activity (A2780 [16]): Active | IC50 (A2780 [17]): 15.6 nM | IC50 (A-427): 51.2 nM | IC50 (A-431 [18]): 15 nM | IC50 [19]: 39 nM | Activity [20]: Not Active | IC50 (NCI-H358): 17.1 nM | Activity [21]: tde | IC50 (SW480): 102 nM | Activity (518A2 [22]): Active | IC50 (MCF7): 22.3 nM | Activity (DLD-1 [23]): Active | IC50 (FaDu): 41 nM
